In ChEMBL document CHEMBL1255456, “Effect of NlpE overproduction on multidrug resistance in Escherichia coli” (2010):
≈ marks a conversion by molar mass, not a printed value. Calls of active or inactive are those of the source. The rule behind the calls is not given here.

Tests used:
[1] = system: Escherichia coli; assay: Antibacterial activity against Escherichia coli NKE159 harboring deletion mutation in acrB, cpxAR protein and plasmid expressing nlpE gene; format: functional
[2] = system: Escherichia coli; assay: Antibacterial activity against Escherichia coli NKE1366 harboring deletion mutation in acrB and vector expressing mdtABC gene; format: functional
[3] = system: Escherichia coli; assay: Antibacterial activity against Escherichia coli NKE126 harboring deletion mutation in acrB and acrD protein; format: functional
[4] = system: Escherichia coli; assay: Antibacterial activity against Escherichia coli NKE160 harboring deletion mutation in acrB protein and vector expressing tolC gene; format: functional
[5] = system: Escherichia coli; assay: Antibacterial activity against Escherichia coli NKE1355 harboring deletion mutation in acrB protein and plasmid expressing BAD gene in presence of increasing concentration of arabinose; format: functional, organism-based
Summary of the method: (§1)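 ΔacrB host carrying empty pBAD33 or pBAD33 with nlpE under the arabinose-inducible PBAD promoter. MICs of oxacillin, cloxacillin, nafcillin, cefamandole, aztreonam, novobiocin, deoxycholate and kanamycin were measured with arabinose at several concentrations from 0 to 10,000 μM. Each MIC determination was repeated at least three times.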

[6] = system: Escherichia coli; assay: Antibacterial activity against Escherichia coli NKE1368 harboring deletion mutation in acrB, acrD and mdtABC genes and carrying empty pHSG398 vector
[7] = system: Escherichia coli; assay: Antibacterial activity against Escherichia coli NKE1365 harboring deletion mutation in acrB and mdtABC protein; format: functional
[8] = system: Escherichia coli; assay: Antibacterial activity against Escherichia coli NKE1359 harboring deletion mutation in acrB protein and plasmid expressing BADnlpE gene in presence of increasing concentration of arabinose; format: functional, organism-based; summary of the method: as §1
[9] = system: Escherichia coli; assay: Antibacterial activity against Escherichia coli NKE154 harboring vector expressing acrB deletion mutant; format: functional
[10] = system: Escherichia coli; assay: Antibacterial activity against Escherichia coli NKE1316 harboring deletion mutation in acrB, acrD and mdtABC protein; format: functional
[11] = system: Escherichia coli; assay: Antibacterial activity against Escherichia coli NKE127 harboring deletion mutation in acrB and cpxAR protein; format: functional
[12] = system: Escherichia coli; assay: Antibacterial activity against Escherichia coli NKE1369 harboring deletion mutation in acrB, acrD, mdtABC protein and plasmid expressing nlpE gene; format: functional
[13] = system: Escherichia coli; assay: Antibacterial activity against Escherichia coli NKE128 harboring deletion mutation in acrB and tolC protein; format: functional
[14] = system: Escherichia coli; assay: Antibacterial activity against Escherichia coli NKE1367 harboring deletion mutation in acrB, mdtABC protein and plasmid expressing nlpE gene; format: functional
[15] = system: Escherichia coli; assay: Antibacterial activity against Escherichia coli NKE96 harboring deletion mutation in acrB protein; format: functional
[16] = system: Escherichia coli; assay: Antibacterial activity against Escherichia coli NKE158 harboring deletion mutation in acrB protein and vector expressing cpxAR gene; format: functional
[17] = system: Escherichia coli; assay: Antibacterial activity against Escherichia coli NKE155 harboring deletion mutation in acrB protein and plasmid expressing nlpE gene; format: functional
[18] = system: Escherichia coli; assay: Antibacterial activity against Escherichia coli NKE157 harboring deletion mutation in acrB, acrD protein and plasmid expressing nlpE gene; format: functional
[19] = system: Escherichia coli; assay: Antibacterial activity against Escherichia coli NKE156 harboring deletion mutation in acrB protein and vector expressing acrD gene; format: functional
[20] = system: Escherichia coli; assay: Antibacterial activity against Escherichia coli NKE161 harboring deletion mutation in acrB protein, vector expressing tolC gene and plasmid expressing nlpE gene; format: functional

Compound	MIC [1] [µg/mL]	MIC [2] [µg/mL]	MIC [3] [µg/mL]	MIC [4] [µg/mL]	Activity [5]	MIC [6] [µg/mL]	MIC [7] [µg/mL]	Activity [8]	MIC [9] [µg/mL]	MIC [10] [µg/mL]	MIC [11] [µg/mL]	MIC [12] [µg/mL]	MIC [13] [µg/mL]	MIC [14] [µg/mL]	MIC [15] [µg/mL]	MIC [16] [µg/mL]	MIC [17] [µg/mL]	MIC [18] [µg/mL]	MIC [19] [µg/mL]	MIC [20] [µg/mL]
Cn1nnnc1SCC1=C(C(=O)O)N2C(=O)[C@@H](NC(=O)[C@H](O)c3ccccc3)[C@H]2SC1 [CEFAMANDOLE]	0.063 (≈ 0.136 µM)	0.063 (≈ 0.136 µM)	0.063 (≈ 0.136 µM)	0.063 (≈ 0.136 µM)	Active	0.063 (≈ 0.136 µM)	0.063 (≈ 0.136 µM)	inactive	0.063 (≈ 0.136 µM)	0.063 (≈ 0.136 µM)	0.063 (≈ 0.136 µM)	0.063 (≈ 0.136 µM)	0.063 (≈ 0.136 µM)	0.13 (≈ 0.281 µM)	0.063 (≈ 0.136 µM)	0.063 (≈ 0.136 µM)	0.25 (≈ 0.541 µM)	0.13 (≈ 0.281 µM)	0.063 (≈ 0.136 µM)	0.063 (≈ 0.136 µM)
Cc1onc(-c2ccccc2Cl)c1C(=O)N[C@@H]1C(=O)N2[C@@H]1SC(C)(C)[C@@H]2C(=O)O [CLOXACILLIN]	1 (≈ 2.29 µM)	1 (≈ 2.29 µM)	1 (≈ 2.29 µM)	0.25 (≈ 0.574 µM)	Active	0.5 (≈ 1.15 µM)	1 (≈ 2.29 µM)	inactive	1 (≈ 2.29 µM)	0.5 (≈ 1.15 µM)	1 (≈ 2.29 µM)	0.5 (≈ 1.15 µM)	0.25 (≈ 0.574 µM)	4 (≈ 9.18 µM)	1 (≈ 2.29 µM)	1 (≈ 2.29 µM)	16 (≈ 36.7 µM)	2 (≈ 4.59 µM)	1 (≈ 2.29 µM)	0.25 (≈ 0.574 µM)
CCOc1ccc2ccccc2c1C(=O)N[C@@H]1C(=O)N2[C@@H]1SC(C)(C)[C@@H]2C(=O)O [NAFCILLIN]	1 (≈ 2.41 µM)	1 (≈ 2.41 µM)	1 (≈ 2.41 µM)	1 (≈ 2.41 µM)	Active	1 (≈ 2.41 µM)	1 (≈ 2.41 µM)	inactive	2 (≈ 4.83 µM)	1 (≈ 2.41 µM)	1 (≈ 2.41 µM)	1 (≈ 2.41 µM)	1 (≈ 2.41 µM)	4 (≈ 9.65 µM)	2 (≈ 4.83 µM)	1 (≈ 2.41 µM)	16 (≈ 38.6 µM)	4 (≈ 9.65 µM)	1 (≈ 2.41 µM)	1 (≈ 2.41 µM)
C[C@H]1[C@H](NC(=O)/C(=N\OC(C)(C)C(=O)O)c2csc(N)n2)C(=O)N1S(=O)(=O)O [AZTREONAM]	0.063 (≈ 0.145 µM)	0.063 (≈ 0.145 µM)	0.063 (≈ 0.145 µM)	0.063 (≈ 0.145 µM)	Active	0.063 (≈ 0.145 µM)	0.063 (≈ 0.145 µM)	inactive	0.063 (≈ 0.145 µM)	0.063 (≈ 0.145 µM)	0.063 (≈ 0.145 µM)	0.063 (≈ 0.145 µM)	0.063 (≈ 0.145 µM)	0.25 (≈ 0.574 µM)	0.063 (≈ 0.145 µM)	0.063 (≈ 0.145 µM)	0.25 (≈ 0.574 µM)	0.063 (≈ 0.145 µM)	0.063 (≈ 0.145 µM)	0.063 (≈ 0.145 µM)
CO[C@@H]1[C@@H](OC(N)=O)[C@@H](O)[C@H](Oc2ccc3c(O)c(NC(=O)c4ccc(O)c(CC=C(C)C)c4)c(=O)oc3c2C)OC1(C)C [NOVOBIOCIN]	4 (≈ 6.53 µM)	4 (≈ 6.53 µM)	4 (≈ 6.53 µM)	2 (≈ 3.26 µM)	Active	2 (≈ 3.26 µM)	4 (≈ 6.53 µM)	inactive	4 (≈ 6.53 µM)	2 (≈ 3.26 µM)	4 (≈ 6.53 µM)	2 (≈ 3.26 µM)	2 (≈ 3.26 µM)	8 (≈ 13.1 µM)	4 (≈ 6.53 µM)	4 (≈ 6.53 µM)	16 (≈ 26.1 µM)	8 (≈ 13.1 µM)	4 (≈ 6.53 µM)	2 (≈ 3.26 µM)
Cc1onc(-c2ccccc2)c1C(=O)N[C@@H]1C(=O)N2[C@@H]1SC(C)(C)[C@@H]2C(=O)O [OXACILLIN]	0.5 (≈ 1.25 µM)	1 (≈ 2.49 µM)	0.5 (≈ 1.25 µM)	0.5 (≈ 1.25 µM)	Active	0.5 (≈ 1.25 µM)	1 (≈ 2.49 µM)	inactive	1 (≈ 2.49 µM)	0.5 (≈ 1.25 µM)	0.5 (≈ 1.25 µM)	0.5 (≈ 1.25 µM)	0.5 (≈ 1.25 µM)	4 (≈ 9.96 µM)	1 (≈ 2.49 µM)	0.5 (≈ 1.25 µM)	8 (≈ 19.9 µM)	2 (≈ 4.98 µM)	0.5 (≈ 1.25 µM)	0.5 (≈ 1.25 µM)
C[C@H](CCC(=O)O)[C@H]1CC[C@H]2[C@@H]3CC[C@@H]4C[C@H](O)CC[C@]4(C)[C@H]3C[C@H](O)[C@]12C [DEOXYCHOLIC ACID]	2500 (≈ 6370 µM)	5000 (≈ 12700 µM)	5000 (≈ 12700 µM)	156 (≈ 397 µM)	Active	2500 (≈ 6370 µM)	5000 (≈ 12700 µM)	inactive	5000 (≈ 12700 µM)	2500 (≈ 6370 µM)	2500 (≈ 6370 µM)	2500 (≈ 6370 µM)	156 (≈ 397 µM)	10000 (≈ 25500 µM)	5000 (≈ 12700 µM)	2500 (≈ 6370 µM)	40000 (≈ 102000 µM)	10000 (≈ 25500 µM)	5000 (≈ 12700 µM)	156 (≈ 397 µM)
NC[C@H]1O[C@H](O[C@H]2[C@H](O)[C@@H](O[C@H]3O[C@H](CO)[C@@H](O)[C@H](N)[C@H]3O)[C@H](N)C[C@@H]2N)[C@H](O)[C@@H](O)[C@@H]1O [KANAMYCIN]	1 (≈ 2.06 µM)	2 (≈ 4.13 µM)	2 (≈ 4.13 µM)	1 (≈ 2.06 µM)	Active	2 (≈ 4.13 µM)	2 (≈ 4.13 µM)	inactive	2 (≈ 4.13 µM)	2 (≈ 4.13 µM)	1 (≈ 2.06 µM)	4 (≈ 8.26 µM)	1 (≈ 2.06 µM)	8 (≈ 16.5 µM)	2 (≈ 4.13 µM)	1 (≈ 2.06 µM)	8 (≈ 16.5 µM)	4 (≈ 8.26 µM)	2 (≈ 4.13 µM)	2 (≈ 4.13 µM)
CC1(C)S[C@@H]2[C@H](NC(=O)C(c3ccccc3)S(=O)(=O)O)C(=O)N2[C@H]1C(=O)O (some centres undefined) [SULBENICILLIN]	1 (≈ 2.41 µM)	2 (≈ 4.83 µM)	1 (≈ 2.41 µM)	1 (≈ 2.41 µM)		1 (≈ 2.41 µM)	2 (≈ 4.83 µM)		2 (≈ 4.83 µM)	1 (≈ 2.41 µM)	1 (≈ 2.41 µM)	1 (≈ 2.41 µM)	1 (≈ 2.41 µM)	8 (≈ 19.3 µM)	2 (≈ 4.83 µM)	1 (≈ 2.41 µM)	16 (≈ 38.6 µM)	2 (≈ 4.83 µM)	1 (≈ 2.41 µM)	1 (≈ 2.41 µM)
NC(=O)OC[C@@H]1[C@H](NC(=O)/C(=N\OCC(=O)O)c2csc(N)n2)C(=O)N1S(=O)(=O)O [CARUMONAM]	0.031 (≈ 0.0665 µM)	0.031 (≈ 0.0665 µM)	0.031 (≈ 0.0665 µM)	0.031 (≈ 0.0665 µM)		0.031 (≈ 0.0665 µM)	0.031 (≈ 0.0665 µM)		0.031 (≈ 0.0665 µM)	0.031 (≈ 0.0665 µM)	0.031 (≈ 0.0665 µM)	0.031 (≈ 0.0665 µM)	0.031 (≈ 0.0665 µM)	0.13 (≈ 0.279 µM)	0.031 (≈ 0.0665 µM)	0.031 (≈ 0.0665 µM)	0.25 (≈ 0.536 µM)	0.063 (≈ 0.135 µM)	0.031 (≈ 0.0665 µM)	0.031 (≈ 0.0665 µM)
CC1(C)S[C@@H]2[C@H](NC(=O)C(C(=O)O)c3ccccc3)C(=O)N2[C@H]1C(=O)O (some centres undefined) [CARBENICILLIN]	1 (≈ 2.64 µM)	1 (≈ 2.64 µM)	1 (≈ 2.64 µM)	1 (≈ 2.64 µM)		1 (≈ 2.64 µM)	1 (≈ 2.64 µM)		1 (≈ 2.64 µM)	1 (≈ 2.64 µM)	1 (≈ 2.64 µM)	1 (≈ 2.64 µM)	1 (≈ 2.64 µM)	4 (≈ 10.6 µM)	1 (≈ 2.64 µM)	1 (≈ 2.64 µM)	8 (≈ 21.1 µM)	2 (≈ 5.29 µM)	1 (≈ 2.64 µM)	1 (≈ 2.64 µM)
